# Source: PubChem (The Scripps Research Institute Molecular Screening Center)
# EBNA-1 inhibitor = blocks EBNA-1 binding to DNA; AID 1950; EBNA-1 DNA binding, fluorescence polarization; inhibition, % at 14.8 µM; 0.34% of 300,000 active; in the data active = inhibition above about 28%
# CTSL1 counter = blocks F. hepatica cathepsin L1 in PFM18AAP counter-screen; recombinant F. hepatica cathepsin L1, Z-Leu-Arg-MCA fluorescence; inhibition, % at 5.96 µM; 0.49% of 300,000 active;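 active = inhibition above the mean of all tested compounds plus 3 SD, set per screening campaign, cut at about 17% in these data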;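 also: 0% = plate median of test compound wells and 100% = 1 µM Z-Phe-Ala-diazomethylketone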
# HCV NS3 hel inh = HCV NS3 helicase inhibition | NS3 helicase DNA unwinding, Cy5 molecular beacon fluorescence | inhibition, % at 10.9 µM | 0.56% of 290,000 active;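 active = inhibition above the mean of all tested compounds plus 3 SD, set per campaign, cut at about 35% in these data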;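 also: 0% = DMSO wells and 100% = thioflavine S control wells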
#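 Compound dosing – single dose, 10.9 µM nominal final, DMSO 0.8% final · System – NS3 helicase fragment of HCV · Buffer or medium – MOPS pH 6.5, MgCl2, DTT, Tween20, BSA · Signal – Cy5 beacon fluorescence read at start and 1 h · Also added – annealed dual-labelled DNA beacon duplex, ATP-started · Schedule – 1 h at 25 °C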
# ZTA counter = counter-screen for EBNA-1 inhibitors: inhibitors of Epstein-Barr virus ZTA; ZTA-DNA binding, fluorescence polarization; P03206; inhibition, % at 11 µM; AID 2234; 0.15% of 320,000 active; in the data active = inhibition above about 33%
# Target sequence (P03206 whole entry, looked up): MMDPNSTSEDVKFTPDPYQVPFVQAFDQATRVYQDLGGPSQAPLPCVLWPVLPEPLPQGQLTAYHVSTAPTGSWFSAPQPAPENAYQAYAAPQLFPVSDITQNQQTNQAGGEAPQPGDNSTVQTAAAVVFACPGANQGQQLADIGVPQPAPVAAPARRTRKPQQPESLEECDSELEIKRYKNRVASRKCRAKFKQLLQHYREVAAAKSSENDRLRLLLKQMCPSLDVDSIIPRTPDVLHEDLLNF
# NS3 helicase cf = HCV NS3 helicase inhibition, confirmation assay | shares compounds with HCV NS3 hel inh | NS3 helicase DNA unwinding, Cy5 molecular beacon fluorescence | inhibition, % at 10.9 µM | 31% of 1,600 active | AID 1943;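 active = inhibition above the mean of all tested compounds plus 3 SD, cutoff set per campaign, cut at about 36% in these data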
# DNA FID counter = intercalator displacement, NS3 helicase counter-screen; inhibition, % at 7.9 µM; 4% of 1,600 active; DNA fluorescent intercalator displacement, fluorescence; shares compounds with HCV NS3 hel inh; in the data active = inhibition above about 37%;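 also: 0% = vehicle and 100% = reference compound; higher means more displacement of ethidium bromide from the DNA hairpin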
# DNA FID DR = DNA intercalator displacement in dose response. AID 2172. IC50, µM. 120 tested, under 10 active. fluorescent intercalator displacement from DNA, fluorescence. shares compounds with HCV NS3 hel inh; call rule not given here
# * hit, by the source's call; x = not tested or not shown. An excerpt weighted towards active compounds, which were near 1.4% of everything screened.
SMILES,EBNA-1 inhibitor,CTSL1 counter,HCV NS3 hel inh,ZTA counter,NS3 helicase cf,DNA FID counter,others
O=C(Nc1ccccc1N1CCCC1)c1cccc(-c2cc3ccccc3oc2=O)c1,-1,-1,42*,-3,-6,-31,
Nc1c(C(=O)Nc2ccc(Br)cc2)sc2nc(-c3ccco3)ccc12,1,5,69*,3,28,5,
CCCCC1(C)OC(=O)C(=Cc2ccc(-c3ccc(Cl)c(C(=O)O)c3)o2)C(=O)O1 (centres undefined),5,1,67*,7,77*,-9,
Cc1cccc(N=C2NC(=O)/C(=C/C=C/c3ccco3)S2)c1,8,-1,44*,16,3,-7,
COc1ccc2[nH]c(=O)c(CN(C3CCCCC3)C(c3nnnn3Cc3ccco3)C(C)C)cc2c1 (centres undefined),1,14,32,-1,x,x,
CCOC(=O)C1CCCN(C(=O)/C(=C/c2ccco2)NC(=O)c2ccccc2)C1 (centres undefined),-4,-3,45*,1,-16,-37,
Cc1sc(NC(=O)c2cccs2)c(C(=O)OC(C)C)c1C,1,1,4,-5,x,x,
C=C(C)Cn1c(=O)c2c(nc3n2CCN3c2cccc(Cl)c2C)n(C)c1=O,-2,-2,x,-18,x,x,
O=C1OC(c2ccc(Br)cc2)=N/C1=C\c1ccco1,-7,1,47*,1,-6,16,
COC(=O)c1[nH]c2ccc(Cl)cc2c1NC(=O)Oc1ccccc1,-14,-2,1,-8,x,x,
COc1ccc(OC)c(C2CC(=O)N3CN(c4ccccc4F)CSC3=C2C#N)c1 (centres undefined),-6,0,40*,-2,66*,3,DNA FID DR=>79
Cc1nc(OCC(C)C)c2sc3nc4c(cc3c2n1)COC(C)(C)C4,6,-2,0,10,x,x,
N#CC1=C(SCC(=O)c2ccccc2)NC2=C(C(=O)CCC2)C1c1ccco1 (centres undefined),-10,-4,38*,-6,-10,-1,
COc1ccc(S(=O)(=O)N2CCOC23CCN(C(=O)c2ccccc2Br)CC3)cc1,7,1,-3,14,x,x,
Cc1cnc(C(=O)NC2CC(C)(C)Cc3c2cnn3-c2ccccc2)cn1 (centres undefined),1,1,4,8,x,x,
O=[N+]([O-])c1cc([N+](=O)[O-])c2oc(-c3ccccc3)c(Br)c2c1O,x,x,45*,x,74*,68*,
CCOC(=O)CN1C(=O)S/C(=C/c2ccc(OCc3ccc(C(=O)O)cc3)cc2)C1=O,-19,0,42*,-8,32,-8,
O=C(O)CCNc1ccc(NCCC(=O)O)c2c1C(=O)c1ccccc1C2=O,128*,5,60*,158*,35,4,
O=C1C(Nc2ccc(O)cc2)=C/C(=N/S(=O)(=O)c2cccs2)c2ccccc21,x,x,-4,x,x,x,
CCOC(=O)NC(c1ccc(C(C)C)cc1)C(Cl)(Cl)Cl (centres undefined),0,-3,-12,-8,x,x,
COc1cccc(CNC(=O)c2csc3c2CCCC3)c1,3,-1,-1,4,x,x,
CN1C(=O)C(O)(CC(=O)/C=C/c2ccco2)c2ccccc21 (centres undefined),-1,7,-15,3,x,x,
Cc1ccc(C2C(C(=O)c3cc4ccccc4o3)=C(O)C(=O)N2c2cc(C)on2)cc1 (centres undefined),-4,1,65*,3,123*,-24,DNA FID DR=>79
CCCC(NC(=O)COc1cc2c(c3oc(=O)c(C)c(C)c13)CCC(C)(C)O2)C(=O)O (centres undefined),-11,-1,55*,-3,0,-2,
O=C1NN(c2ccc(Cl)cc2)C(=O)/C1=C\c1ccc(-c2cccc(C(=O)O)c2)o1,x,x,46*,x,66*,15,
SMILES,EBNA-1 inhibitor,CTSL1 counter,HCV NS3 hel inh,ZTA counter,NS3 helicase cf,DNA FID counter,others
COc1ccc(CCNC(=O)C2CC(=O)N(C3CCCCC3)C2)cc1OC (centres undefined),-8,0,96*,-11,0,-1,
C/C(=C\C(=O)c1ccc(Cl)cc1)Nc1ccc(Br)cc1,3,0,47*,-10,0,8,
Cc1c(C(=O)O)cccc1-c1ccc(/C=C2\SC(=O)NC2=O)o1,-9,0,45*,4,-20,5,
Cc1sc2nc(CSc3nc4ccccc4c(=O)n3CCCN3CCOCC3)[nH]c(=O)c2c1C,3,2,-8,-6,x,x,
CC(=C\c1ccccc1)/C=C1/SC(=S)N(CCC(=O)O)C1=O,4,-2,51*,8,65*,-9,
CC(C)C(C)(C#N)NC(=O)CSc1nc2scc(-c3ccco3)c2c(=O)n1-c1ccccc1 (centres undefined),4,5,36*,6,105*,4,DNA FID DR=>79
Cc1ccccc1COc1ccc(-c2nnn(CC(=O)O)n2)cc1,x,x,40*,x,27,-15,
CCOc1ccc(C(=O)CSc2nnc3ccccn23)cc1,5,4,3,4,x,x,
CCCCOc1[nH]c2nc(-c3ccco3)n(Cc3ccco3)c(=N)c2c1C#N,7,4,39*,13,13,19,
O=C(OCC(=O)N1CCN(c2cccc(Cl)c2)CC1)c1ccco1,x,x,x,-3,x,x,
N#C/C(=C/c1ccc(Br)o1)C(N)=S,5,0,37*,21,-15,0,
CCc1ccc(-c2c(C)sc(NC(C)=O)c2C(N)=O)cc1,-7,-2,-4,-2,x,x,
COc1ccc(NC(=O)CC2C(=O)N(c3ccc(OC)cc3)C(=O)N2C(C)C)cc1 (centres undefined),5,-1,46*,9,-10,-5,
FC(F)(F)c1cc(-c2cccs2)nc2cc(-c3ccccc3)nn12,-8,-3,0,-3,x,x,
COc1cccc(NC(=S)Nc2cccc3ccccc23)c1,-8,13,49*,-11,2,-6,
CC(=O)Nc1ccc(N2C(=O)CC(N3CCN(Cc4ccc5c(c4)OCO5)CC3)C2=O)cc1 (centres undefined),-9,3,0,-16,x,x,
Cc1cc(-n2c(C)cc(C(=S)N3CCOCC3)c2C)ccc1Br,8,2,13,1,x,x,
COc1cc(/C=C/[N+](=O)[O-])ccc1OCc1cccc(C(=O)O)c1,x,x,36*,x,69*,-14,
O=C(Nc1nc(-c2ccco2)c(-c2ccco2)s1)C1CC(=O)N(c2ccc3c(c2)OCCO3)C1 (centres undefined),12,1,40*,-1,72*,28,DNA FID DR=>79
Cc1ccc(S(=O)(=O)N2CCC(C(=O)Nc3ccc4c(c3)OCO4)CC2)cc1,2,-6,1,-12,x,x,
O=C(NCC1CCCO1)c1nn2c(C(F)(F)F)cc(-c3ccco3)nc2c1Cl (centres undefined),8,2,-1,2,x,x,
CCc1cc2c(=O)n(Cc3ccco3)c(SCc3c(C)noc3C)nc2s1,7,1,51*,-4,48*,-30,DNA FID DR=>79
